Results taken from ChEMBL document CHEMBL1255280, “P-glycoprotein limits oral availability, brain penetration, and toxicity of an anionic drug, the antibiotic salinomycin” (Antimicrob Agents Chemother, 2008).

Legend:
[1] = system: Mus musculus; test: Ratio of Tmax in mdr1a/1b double knockout mouse to Tmax in wild-type mouse at 1 mg/kg, po; format: ADME, organism-based; design: dose 1 mg/kg, route oral; settings: in vivo
Method in brief: (§1)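 Male FVB WT or Mdr1a/1b–/– mice (n = 5) were fasted 3 h. They received 1 mg/kg by gavage (10 ml/kg of 0.1 mg/ml, made as an ethanol stock diluted 100-fold in saline). Tail-vein plasma was sampled at 0.25, 0.5, 1, 2, 4 and 6 h and analysed by LC-MS/MS. Noncompartmental trapezoidal AUC0-6 and AUC(0-∞). Cmax and Tmax were taken from the observed data.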

[2] = system: Mus musculus; test: Ratio of AUC (0 to infinity) in mdr1a/1b double knockout mouse to AUC (0 to infinity) in wild-type mouse at 1 mg/kg, iv; format: ADME, organism-based; design: dose 1 mg/kg, route intravenous; settings: in vivo
Method in brief: (§2)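 Male FVB WT or Mdr1a/1b–/– mice (n = 5). Dosing solution was 10 mg/ml in absolute ethanol, diluted 50-fold with saline to 0.2 mg/ml, and given as a single i.v. tail-vein bolus of 1 mg/kg (5 ml/kg). Tail-vein plasma was sampled at 0.125–6 h and analysed by LC-MS/MS. Noncompartmental analysis with trapezoidal AUC0-6 and AUC(0-∞). CL = dose/AUC(0-∞). Wilcoxon rank sum test.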

[3] = Drug uptake in mdr1a/1b double knockout mouse brain at 1 mg/kg, iv after 180 mins by LC-MS/MS analysis; format: ADME, organism-based; design: dose 1 mg/kg, route intravenous; settings: read-out: Drug uptake
Method in brief: (§3)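 WT or Mdr1a/1b–/– mice (n = 4) received a single 1 mg/kg i.v. tail-vein bolus (5 ml/kg; 0.2 mg/ml in ethanol/saline). At 180 min, plasma, brain, liver and small intestinal contents were collected. Salinomycin was quantified by LC-MS/MS. Brain/plasma ratios were calculated. Wilcoxon rank sum test.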

[4] = system: Mus musculus; test: Toxicity in mdr1a/1b double knockout mouse assessed as decrease in respiratory frequency at 10 mg/kg, po after 15 to 30 mins; format: organism-based; design: dose 10 mg/kg, route oral; settings: in vivo
Method in brief: (§4)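 Fasted (3 h) WT and Mdr1a/1b–/– mice (n = 5) received 10 mg/kg orally by gavage in ethanol/saline (10 ml/kg). They were observed 15 to 30 min after dosing for signs of poisoning, including limb paralysis and respiratory frequency.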

[5] = system: Mus musculus; test: Toxicity in mdr1a/1b double knockout mouse at 1 mg/kg, po; format: organism-based; design: dose 1 mg/kg, route oral; settings: in vivo
[6] = Ratio of drug uptake in brain to drug uptake in plasma in mdr1a/1b double knockout mouse at 1 mg/kg, iv after 180 mins by LC-MS/MS analysis; format: ADME, organism-based; design: dose 1 mg/kg, route intravenous; method in brief: as §3
[7] = Drug uptake in mdr1a/1b double knockout mouse small intestinal content at 1 mg/kg, iv after 180 mins by LC-MS/MS analysis; format: ADME, organism-based; design: dose 1 mg/kg, route intravenous; settings: read-out: Drug uptake; method in brief: as §3
[8] = Drug uptake in wild-type mouse liver at 1 mg/kg, iv after 180 mins by LC-MS/MS analysis; format: ADME, organism-based; design: dose 1 mg/kg, route intravenous; settings: read-out: Drug uptake; method in brief: as §3
[9] = system: Mus musculus; test: Ratio of plasma clearance in mdr1a/1b double knockout mouse to plasma clearance in wild-type mouse at 1 mg/kg, iv; format: ADME, organism-based; design: dose 1 mg/kg, route intravenous; settings: in vivo; method in brief: as §2
[10] = system: Brain; test: Ratio of drug uptake in brain in mdr1a/1b double knockout mouse to drug uptake in brain in wild-type mouse at 1 mg/kg, iv after 180 mins by LC-MS/MS analysis; format: ADME, organism-based; design: dose 1 mg/kg, route intravenous; settings: in vivo, 3 h; method in brief: as §3
[11] = AUC (0 to infinity) in mdr1a/1b double knockout mouse at 1 mg/kg, po; format: ADME, organism-based; design: dose 1 mg/kg, route oral, time infinity; settings: plasma; method in brief: as §1
[12] = system: Mus musculus; test: Ratio of AUC (0 to 6 hrs) in mdr1a/1b double knockout mouse to AUC (0 to 6 hrs) in wild-type mouse at 1 mg/kg, po; format: ADME, organism-based; design: dose 1 mg/kg, route oral; settings: in vivo; method in brief: as §1
[13] = system: Mus musculus; test: Toxicity in mdr1a/1b double knockout mouse assessed as paralyzed fore limb and hind limb at 10 mg/kg, po after 15 to 30 mins; format: organism-based, Hindlimb; design: dose 10 mg/kg, route oral; settings: in vivo; method in brief: as §4
[14] = Plasma clearance in wild-type mouse at 1 mg/kg, iv; format: ADME, organism-based; design: dose 1 mg/kg, route intravenous
[15] = Cmax in wild-type mouse at 1 mg/kg, po; format: ADME, organism-based; design: dose 1 mg/kg, route oral; settings: in vivo; method in brief: as §1
[16] = system: Mus musculus; test: Ratio of Cmax in mdr1a/1b double knockout mouse to Cmax in wild-type mouse at 1 mg/kg, po; format: ADME, organism-based; design: dose 1 mg/kg, route oral; settings: in vivo; method in brief: as §1
[17] = system: Mus musculus; test: Toxicity in wild-type mouse at 10 mg/kg, po after 15 to 30 mins; format: organism-based; design: dose 10 mg/kg, route oral; settings: in vivo; method in brief: as §4
[18] = Tmax in wild-type mouse at 10 mg/kg, po; format: ADME, organism-based; design: dose 10 mg/kg, route oral; settings: in vivo
Method in brief: (§5)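 Fasted (3 h) FVB WT mice (n = 5) were given 10 mg/kg by gavage (10 ml/kg of 1 mg/ml, an ethanol stock diluted 10-fold in saline). Tail-vein plasma was collected from 0.25 to 6 h and measured by LC-MS/MS. Only the trapezoidal AUC0-6 was calculated. Cmax and Tmax were taken from the observed data.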

[19] = Tmax in wild-type mouse at 1 mg/kg, po; format: ADME, organism-based; design: dose 1 mg/kg, route oral; settings: in vivo; method in brief: as §1
[20] = system: Plasma; test: Ratio of drug uptake in plasma in mdr1a/1b double knockout mouse to drug uptake in plasma in wild-type mouse at 1 mg/kg, iv after 180 mins by LC-MS/MS analysis; format: ADME, organism-based; design: dose 1 mg/kg, route intravenous; settings: in vivo, 3 h; method in brief: as §3
[21] = Cmax in mdr1a/1b double knockout mouse at 1 mg/kg, po; format: ADME, organism-based; design: dose 1 mg/kg, route oral; settings: in vivo; method in brief: as §1
[22] = system: Mus musculus; test: Ratio of AUC (0 to 6 hrs) in mdr1a/1b double knockout mouse to AUC (0 to 6 hrs) in wild-type mouse at 1 mg/kg, IV; format: ADME, organism-based; design: dose 1 mg/kg, route intravenous; settings: in vivo; method in brief: as §2
[23] = Plasma clearance in mdr1a/1b double knockout mouse at 1 mg/kg, iv; format: ADME, organism-based; design: dose 1 mg/kg, route intravenous; method in brief: as §2
[24] = AUC (0 to 6 hrs) in mdr1a/1b double knockout mouse at 1 mg/kg, iv; format: ADME, organism-based; design: time < 6 hr, dose 1 mg/kg, route intravenous; settings: plasma; method in brief: as §2
[25] = Tmax in mdr1a/1b double knockout mouse at 1 mg/kg, po; format: ADME, organism-based; design: dose 1 mg/kg, route oral; settings: in vivo; method in brief: as §1
[26] = Ratio of drug uptake in brain to drug uptake in plasma in wild-type mouse at 1 mg/kg, iv after 180 mins by LC-MS/MS analysis; format: ADME, organism-based; design: dose 1 mg/kg, route intravenous; method in brief: as §3
[27] = Drug uptake in wild-type mouse small intestinal content at 1 mg/kg, iv after 180 mins by LC-MS/MS analysis; format: ADME, organism-based; design: dose 1 mg/kg, route intravenous; settings: read-out: Drug uptake; method in brief: as §3
[28] = Ratio of drug uptake in small intestinal content in mdr1a/1b double knockout mouse to drug uptake in small intestinal content in wild-type mouse at 1 mg/kg, iv after 180 mins by LC-MS/MS analysis; format: ADME, organism-based; design: dose 1 mg/kg, route intravenous; settings: in vivo, 3 h; method in brief: as §3
[29] = Drug uptake in mdr1a/1b double knockout mouse plasma at 1 mg/kg, iv after 180 mins by LC-MS/MS analysis; format: ADME, organism-based; design: dose 1 mg/kg, route intravenous; settings: read-out: Drug uptake; method in brief: as §3
[30] = AUC (0 to infinity) in wild-type mouse at 1 mg/kg, iv; format: ADME, organism-based; design: time infinity, dose 1 mg/kg, route intravenous; settings: plasma; method in brief: as §2
[31] = AUC (0 to 6 hrs) in wild-type mouse at 10 mg/kg, po; format: ADME, organism-based; design: time < 6 hr, dose 10 mg/kg, route oral; settings: plasma; method in brief: as §5
[32] = AUC (0 to 6 hrs) in mdr1a/1b double knockout mouse at 1 mg/kg, po; format: ADME, organism-based; design: time < 6 hr, dose 1 mg/kg, route oral; settings: plasma; method in brief: as §1
[33] = Drug uptake in mdr1a/1b double knockout mouse liver at 1 mg/kg, iv after 180 mins by LC-MS/MS analysis; format: ADME, organism-based; design: dose 1 mg/kg, route intravenous; settings: read-out: Drug uptake; method in brief: as §3
[34] = AUC (0 to 6 hrs) in wild-type mouse at 1 mg/kg, iv; format: ADME, organism-based; design: time < 6 hr, dose 1 mg/kg, route intravenous; settings: plasma; method in brief: as §2
[35] = Drug uptake in wild-type mouse brain at 1 mg/kg, iv after 180 mins by LC-MS/MS analysis; format: ADME, organism-based; design: dose 1 mg/kg, route intravenous; settings: read-out: Drug uptake; method in brief: as §3
[36] = Drug uptake in wild-type mouse plasma at 1 mg/kg, iv after 180 mins by LC-MS/MS analysis; format: ADME, organism-based; design: dose 1 mg/kg, route intravenous; settings: read-out: Drug uptake; method in brief: as §3
[37] = system: Liver; test: Ratio of drug uptake in liver in mdr1a/1b double knockout mouse to drug uptake in liver in wild-type mouse at 1 mg/kg, iv after 180 mins by LC-MS/MS analysis; format: ADME, organism-based; design: dose 1 mg/kg, route intravenous; settings: in vivo, 3 h; method in brief: as §3
[38] = AUC (0 to infinity) in wild-type mouse at 1 mg/kg, po; format: ADME, organism-based; design: time infinity, dose 1 mg/kg, route oral; settings: plasma; method in brief: as §1
[39] = system: Mus musculus; test: Ratio of AUC (0 to infinity) in mdr1a/1b double knockout mouse to AUC (0 to infinity) in wild-type mouse at 1 mg/kg, po; format: ADME, organism-based; design: dose 1 mg/kg, route oral; settings: in vivo; method in brief: as §1
[40] = Cmax in wild-type mouse at 10 mg/kg, po; format: ADME, organism-based; design: dose 10 mg/kg, route oral; settings: in vivo; method in brief: as §5
[41] = AUC (0 to infinity) in mdr1a/1b double knockout mouse at 1 mg/kg, iv; format: ADME, organism-based; design: time infinity, dose 1 mg/kg, route intravenous; settings: plasma; method in brief: as §2
[42] = AUC (0 to 6 hrs) in wild-type mouse at 1 mg/kg, po; format: ADME, organism-based; design: time < 6 hr, dose 1 mg/kg, route oral; settings: plasma; method in brief: as §1

CC[C@@H](C(=O)[C@@H](C)[C@@H](O)[C@H](C)[C@@H]1O[C@@H]([C@@H](CC)C(=O)O)CC[C@@H]1C)[C@H]1O[C@]2(C=C[C@@H](O)[C@]3(CC[C@@](C)([C@H]4CC[C@](O)(CC)[C@H](C)O4)O3)O2)[C@H](C)C[C@@H]1C [SALINOMYCIN]
Ratio [1]: 1 | Ratio AUC [2]: 2 | concentration at 3 h [3]: 53.2 ng/g | Activity [4]: Toxic | Activity [5]: Non-toxic | Kp at 3 h [6]: 0.2 | concentration at 3 h [7]: 290 ng/g | concentration at 3 h [8]: 7400 ng/g | Ratio [9]: 0.5 | Ratio [10]: 5.8 | AUC(0-inf) [11]: 251 ng·h/mL | Ratio AUC [12]: 3.2 | Activity [13]: Toxic | clearance [14]: 13.7 mL/min/kg | Cmax [15]: 13.2 ng/mL | Ratio [16]: 3.1 | Activity [17]: Non-toxic | Tmax [18]: 0.5 h | Tmax [19]: 2 h | Ratio [20]: 3.7 | Cmax [21]: 41 ng/mL | Ratio AUC [22]: 1.8 | clearance [23]: 6.17 mL/min/kg | AUC(0-t) at 6 h [24]: 2370 ng·h/mL | Tmax [25]: 2 h | Kp at 3 h [26]: 0.13 | concentration at 3 h [27]: 210 ng/g | Ratio [28]: 1.4 | concentration at 3 h [29]: 270 ng/mL | AUC(0-inf) [30]: 1370 ng·h/mL | AUC(0-t) at 6 h [31]: 2130 ng·h/mL | AUC(0-t) at 6 h [32]: 196 ng·h/mL | concentration at 3 h [33]: 6500 ng/g | AUC(0-t) at 6 h [34]: 1310 ng·h/mL | concentration at 3 h [35]: 9.2 ng/g | concentration at 3 h [36]: 72.5 ng/mL | Ratio [37]: 0.9 | AUC(0-inf) [38]: 80.2 ng·h/mL | Ratio AUC [39]: 3.1 | Cmax [40]: 517 ng/mL | AUC(0-inf) [41]: 2810 ng·h/mL | AUC(0-t) at 6 h [42]: 62.1 ng·h/mL
